Data as given in ChEMBL document CHEMBL3856227, “Identification of the first small-molecule inhibitor of the REV7 DNA repair protein interaction” (Bioorg Med Chem, 2016).
Each block holds one compound with its values, some of them ahead of it. The source made the active and inactive calls. The rule behind the calls is not given here.

Experiments:
Homo sapiens [1] = species: Homo sapiens; experiment: Binding affinity to biotin-Avi-tagged REV3L (1846 to 1898 residues)/His-tagged REV7 R124A mutant complex (unknown origin) expressed in Escherichia coli BL21(DE3) at 5 uM incubated for 20 hrs by pulldown assay
In short: (§1)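 Complex at 1 µM (biotin-AviTag-REV3L(1846–1898) co-expressed with His-REV7(R124A), Ni-purified) with 0.5% DMSO, compound (50 µM) or REV3L(1875–1895) peptide (5 µM) in 50 mM HEPES pH 7.4, 150 mM NaCl, 0.1% Tween 20. Shaken at 1500 rpm, 4 °C, 20 h. Streptavidin agarose then added for 4 h. Beads washed, heat-eluted, run on SDS gel, stained. Duplicates.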

Homo sapiens [2] = species: Homo sapiens; experiment: Inhibition of C-terminal TAMRA-labeled REV3L (1875 to 1895 residues) binding to 5'-MBP-His8/3'-FLAG-tagged REV7 R124A mutant (unknown origin) expressed in Escherichia coli BL21(DE3) at 3 to 300 uM after 4 hrs by fluorescence polarization assay
In short: (§2)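 Compounds serially diluted from 10 mM DMSO stock. 4 h incubation, triplicate. Read at ex 555/em 632 nm, reported in mP. Controls: DMSO, and unlabeled REV3L peptides. Compound autofluorescence checked.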

HeLa [3] = experiment: Cytotoxicity in human HeLa cells assessed as decrease in cell viability at 75 uM after 3 days by alamar blue assay; type: functional, cell-based
In short: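 HeLa cells at 1000/well, attached overnight, then given compound or DMSO in fresh medium, triplicate, for 3 days. alamarBlue added for 3 h, fluorescence read at ex 510/em 590 nm. Viability normalized to DMSO-treated cells.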

[4] = Inhibition of C-terminal TAMRA-labeled REV3L (1875 to 1895 residues) binding to 5'-MBP-His8/3'-FLAG-tagged REV7 R124A mutant (unknown origin) expressed in Escherichia coli BL21(DE3) after 4 hrs by fluorescence polarization assay; set-up: species or system Homo sapiens; in short: as §2
[5] = system: Mitotic spindle assembly checkpoint protein MAD2B (Homo sapiens), Q9UI95 [R124A]; experiment: Binding affinity to 5'-MBP-His8/3'-FLAG-tagged REV7 R124A mutant (unknown origin) expressed in Escherichia coli BL21(DE3) at 200 uM by 1H waterLOGSY NMR method
HeLa [6] = experiment: Potentiation of cisplatin-induced anticlonogenic activity in human HeLa cells at 75 uM after 24 hrs by crystal violet staining based assay; type: functional, cell-based
In short: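 HeLa cells at 450/well in 6-well plates, attached overnight. Cisplatin added at indicated concentrations; 24 h later, compound at 75 µM final or DMSO added for another 24 h. Medium then replaced and culture continued 6 days. Fixed in 3.7% formaldehyde, stained with 0.5% crystal violet, colonies over ~40 cells counted. Triplicate. Survival normalized to cisplatin-vehicle (0.9% NaCl) wells.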

COS-7 = experiment: Inhibition of REV7/REV3L protein interaction in African green monkey COS7 cells expressing ICL assessed as inhibition of ICL repair activity at 75 uM after 13 hrs by luciferase reporter gene assay; type: cell-based; conditions: Chlorocebus aethiops
In short: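 COS7 cells at 80,000/well. Medium replaced after 5 h, then transfected with pGL-ICL (10 ng) or pGL4.50 (2.5 ng) plus pRL-TK, FuGENE 6. Cells trypsinized 5 h later and replated in quadruplicate with compound or DMSO. Dual firefly/Renilla luciferase read after 13 h. ICL plasmid signal normalized to non-ICL plasmid. Two-tailed unpaired t-test.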

Homo sapiens [7] = species: Homo sapiens; experiment: Inhibition of C-terminal biotin-tagged REV3L (1875 to 1895 residues) binding to REV3L (1846 to 1898 residues)/His-tagged REV7 R124A mutant complex (unknown origin) expressed in Escherichia coli BL21(DE3) […] by alphascreen assay
Homo sapiens [8] = species: Homo sapiens; experiment: Destabilization of biotin-Avi-tagged REV3L (1846 to 1898 residues)/His-tagged REV7 R124A mutant complex (unknown origin) expressed in Escherichia coli BL21(DE3) incubated for 4 hrs by SYPRO orange dye based RT-PCR analysis
In short: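 His-REV7(R124A)/REV3L complex at 5 µM in 25 mM HEPES, 100 mM NaCl, pH 7.3 with SYPRO orange 1:2000. Compound at 500 µM final (10 mM DMSO stock) or DMSO, duplicate, 4 h at room temperature. Ramp 25 to 95 °C at 1 °C/min, ex 492/em 610 nm. Tm taken as inflection point of Boltzmann sigmoid fit.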

Homo sapiens [9] = species: Homo sapiens; experiment: Binding affinity to biotin-Avi-tagged REV3L (1846 to 1898 residues)/His-tagged REV7 R124A mutant complex (unknown origin) expressed in Escherichia coli BL21(DE3) at 50 uM incubated for 20 hrs by pulldown assay; in short: as §1

Mitotic spindle assembly checkpoint protein MAD2B (Homo sapiens), Q9UI95 [R124A], sequence (Q9UI95 whole entry R124A): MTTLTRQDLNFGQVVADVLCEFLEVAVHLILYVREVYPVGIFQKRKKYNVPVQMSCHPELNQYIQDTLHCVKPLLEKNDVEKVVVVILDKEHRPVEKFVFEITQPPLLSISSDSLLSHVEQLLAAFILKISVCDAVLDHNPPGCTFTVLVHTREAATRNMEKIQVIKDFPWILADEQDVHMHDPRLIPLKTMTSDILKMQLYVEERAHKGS

Activity (Homo sapiens [1]): Active
SMILES: CC[C@H](C)[C@H](NC(=O)[C@H](CCC(=O)O)NC(=O)[C@H](CCC(=O)O)NC(=O)[C@H](CCCNC(=N)N)NC(=O)[C@H](CO)NC(=O)[C@@H]1CCCN1C(=O)[C@@H]1CCCN1C(=O)[C@H](CO)NC(=O)[C@H](CCSC)NC(=O)[C@H](CC(C)C)NC(=O)[C@@H]1CCCN1C(=O)[C@H](CCCCN)NC(=O)[C@H](CC(C)C)NC(=O)[C@@H](NC(=O)[C@H](CC(N)=O)NC(=O)[C@H](C)N)[C@@H](C)CC)C(=O)N[C@@H](CCSC)C(=O)N[C@@H](C)C(=O)N[C@H](C(=O)N[C@@H](CC(C)C)C(=O)N[C@@H](CC(C)C)C(=O)O)[C@@H](C)O

inhibition (Homo sapiens [2]): Active
SMILES: CC(=O)N1CCC(Cn2cnc3scc(-c4ccc(C(=O)N5CCOCC5)o4)c3c2=O)CC1

IC50 [4]: 78 µM | Activity [5]: Active
SMILES: CC(=O)N1CCC(Cn2cnc3scc(-c4ccc(C)o4)c3c2=O)CC1
Activity (HeLa [3]): Active | Activity (HeLa [6]): Active | inhibition (COS-7): Active

inhibition (Homo sapiens [7]): Active | Activity (Homo sapiens [8]): Active | Activity (Homo sapiens [9]): Active
SMILES: CC(=O)N1CCC(Cn2cnc3scc(-c4ccco4)c3c2=O)CC1
